Test results as given in paper PMC8668982 (The Journal of Biological Chemistry, 2021).
Numbering of substitutions follows the chain as printed.

How the values were obtained:
[1] = biological target: T1, TnIYD (Thermotoga neapolitana, UniProt B9K712); experiment: Catalytic dehalogenation, steady-state kinetics; format: biochemical; conditions: for Km / kcat: substrate of TnIYD
T1 sequence (B9K712 1-186): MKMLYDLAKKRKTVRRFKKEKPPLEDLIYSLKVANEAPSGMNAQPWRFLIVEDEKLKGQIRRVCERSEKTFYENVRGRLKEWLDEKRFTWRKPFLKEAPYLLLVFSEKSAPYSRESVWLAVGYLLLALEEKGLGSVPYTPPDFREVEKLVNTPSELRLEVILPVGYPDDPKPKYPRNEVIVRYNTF

[2] = biological target: T1, TnIYD; experiment: Active site ligand binding by quenching of FMNox fluorescence, wild-type TnIYD
[3] = biological target: T2, TnIYD M41A (Thermotoga neapolitana, UniProt B9K712, M41A); experiment: Active site ligand binding by quenching of FMNox fluorescence, M41A variant
T2 sequence (B9K712 1-186 M41A): T1 sequence (B9K712 1-186) with M41A
In short: (§1)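 C-terminal His6-tagged T. neapolitana IYD variants, made by mutagenesis, were expressed in E. coli Rosetta2 and purified on Ni-NTA. They were incubated with ~300 μM FMN and quantified by bound-FMN A450. Excitation was 450 nm and emission 516–526 nm. Dilution-corrected F/F0 versus ligand was fit to a two-state binding isotherm.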

[4] = biological target: T3, TnIYD Y112A/W82A/F88A (Thermotoga neapolitana, UniProt B9K712, F88A/W82A/Y112A); format: binding
T3 sequence (B9K712 1-186 W82A/F88A/Y112A): T1 sequence (B9K712 1-186) with W82A, F88A, Y112A
In short: as §1

[5] = test system: IYD from mesophiles; conditions: cited from earlier work
[6] = biological target: T4, TnIYD M41F (Thermotoga neapolitana, UniProt B9K712, M41F); experiment: Active site ligand binding by quenching of FMNox fluorescence, M41F variant
T4 sequence (B9K712 1-186 M41F): T1 sequence (B9K712 1-186) with M41F
In short: as §1

[7] = biological target: T5, TnIYD M41K (Thermotoga neapolitana, UniProt B9K712, M41K); experiment: Active site ligand binding by quenching of FMNox fluorescence, M41K variant
T5 sequence (B9K712 1-186 M41K): T1 sequence (B9K712 1-186) with M41K
In short: as §1

[8] = biological target: T6, TnIYD Y112A (Thermotoga neapolitana, UniProt B9K712, Y112A); experiment: Active site ligand binding by quenching of FMNox fluorescence, Y112A variant
T6 sequence (B9K712 1-186 Y112A): T1 sequence (B9K712 1-186) with Y112A
In short: as §1

[9] = biological target: T7, TnIYD M41A/Y112A (Thermotoga neapolitana, UniProt B9K712, M41A/Y112A); format: binding
T7 sequence (B9K712 1-186 M41A/Y112A): T1 sequence (B9K712 1-186) with M41A, Y112A
In short: as §1

Oc1ccccc1I [2-IP, 2-iodophenol]
difference in Km values for I-Tyr and 2-IP ([1]; 25 °C): 19,000 fold | difference of kcat relative to the kcat value of I-Tyr ([1]; 25 °C): 2 fold | efficiency (kcat/Km) relative to that for iodotyrosine ([1]; 25 °C): less than 0.01% | Km ([1]; 25 °C): 4.2 mM | kcat ([1]; 25 °C): 0.014 ± 0.001 s⁻¹ | increase of kcat at 60 °C relative to 25 °C ([1]; 60 °C vs 25 °C): less than 8 fold | Km ([1]; 60 °C): 6.6 mM | kcat ([1]; 60 °C): 0.108 ± 0.005 s⁻¹ | kcat/Km smaller than that for I-Tyr ([1]; at both temperatures (25 °C and 60 °C)): more than 10,000 fold | Kd [2]: 31 ± 1 µM

N[C@@H](Cc1ccc(O)cc1)C(=O)O [Tyr, tyrosine]
Kd [3]: 1.6 ± 0.2 µM | weakening of affinity by M41A substitution relative to wt TnIYD ([3]; 25 °C): 3.6 fold | Kd [4]: 1200 ± 20 µM | weakening of binding by W82A/F88A/Y112A triple mutant relative to wt TnIYD ([4]; 25 °C): more than 2600 fold | affinity of Tyr to IYD from mesophiles [5]: too weak to measure | Kd [6]: 0.09 ± 0.06 µM | enhancement of binding by M41F variant relative to wt TnIYD ([6]; 25 °C): 5 fold | Kd [7]: 7.4 ± 0.2 µM | decrease of affinity by M41K variant relative to wt TnIYD ([7]; 25 °C): 16 fold | Kd [8]: 0.9 ± 0.1 µM | Kd [2]: 0.45 ± 0.07 µM | Kd [9]: 0.95 ± 0.09 µM | decrease of affinity by M41A/Y112A variant relative to wt TnIYD ([9]; 25 °C): 2 fold
